Reference: ChEMBL document CHEMBL3286314, “Tetraoxane-pyrimidine nitrile hybrids as dual stage antimalarials” (J Med Chem, 2014)
Calls of active or inactive are those of the source. No cut-off for these calls is given here.

How the values were obtained:
[1] = tested on: Plasmodium falciparum; experiment: Antiplasmodial activity against chloroquine-sensitive Plasmodium falciparum 3D7 after 48 hrs by FACS analysis; type: functional, organism-based; conditions: 3D7, 48 h
[2] = Inhibition of Plasmodium falciparum recombinant falcipain-2 after 30 mins by spectrofluorometric analysis
Summary of the method: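 Recombinant falcipain-2 (~1 nM) preincubated 30 min at room temperature with inhibitor (from 100× DMSO stocks) in 100 mM sodium acetate pH 5.5, 10 mM dithiothreitol. Then Z-Leu-Arg-AMC substrate added (final 25 μM). Fluorescence monitored continuously for 30 min at room temperature; IC50 from activity plots.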

[3] = tested on: Plasmodium falciparum; experiment: Antiplasmodial activity against chloroquine-resistant Plasmodium falciparum W2 after 48 hrs by FACS analysis; type: functional, organism-based; conditions: W2, 48 h
Summary of the method: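 Synchronized ring-stage parasites cultured 48 h with multiple compound concentrations (from 1000× DMSO stocks) in RPMI 1640 with 10% human serum. Fixed in 1% formaldehyde/PBS pH 7.4 for 48 h at room temperature, stained with YOYO-1 (1 nM) in 0.1% Triton X-100/PBS. Parasitemia read by flow cytometry; IC50 from curve fits of percentage of control parasitemia.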

[4] = Selectivity index, ratio of CC50 for mouse NIH/3T3 cells to IC50 for chloroquine-resistant Plasmodium falciparum W2; type: functional
Summary of the method: (§1)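 SI taken as in vitro cytotoxicity IC50 on HEK293T or NIH3T3 cells divided by the P. falciparum W2 growth-inhibition IC50.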

[5] = Cytotoxicity against HEK293T cells; type: cell-based, HEK-293T; conditions: human
[6] = Selectivity index, ratio of CC50 for HEK293T cells to IC50 for chloroquine-resistant Plasmodium falciparum W2; type: functional, HEK-293T; summary of the method: as §1
[7] = Cytotoxicity against mouse NIH/3T3 cells; type: cell-based, NIH3T3
[8] = tested on: Plasmodium falciparum; experiment: Inhibition of falcipain-2-mediated hemoglobin degradation in ring stage Plasmodium falciparum assessed as development of swollen digestive vacuoles at 123 nM after 24 hrs
Summary of the method: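 Cultured parasites exposed to 123 nM compound for 24 h starting at ring stage. Examined for swollen digestive vacuoles with erythrocyte-cytoplasm staining characteristics.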

[9] = tested on: Plasmodium falciparum; experiment: Antiplasmodial activity against atovaquone-resistant Plasmodium falciparum FCR3 after 48 hrs by FACS analysis; type: functional, organism-based; conditions: FCR3, 48 h
[10] = tested on: Plasmodium berghei; experiment: Antiplasmodial activity against liver stage Plasmodium berghei infected in human HuH7 cells assessed as decrease in parasite load at 2 uM treated for 1 hr prior to infection measured after 48 hrs by luciferase luminescence assay; conditions: Huh-7
[11] = tested on: Plasmodium berghei; experiment: Antiplasmodial activity against liver stage Plasmodium berghei infected in human HuH7 cells assessed as decrease in parasite load at 10 uM treated for 1 hr prior to infection measured after 48 hrs by luciferase luminescence assay; conditions: Huh-7
[12] = tested on: Plasmodium berghei; experiment: Antiplasmodial activity against Plasmodium berghei ANKA infected in C57Bl/6J mouse assessed as parasitemia level at 30 mg/kg/day, ip qd for 5 days measured on day 18 post-infection by microscopic/flow cytometric analysis; type: functional; conditions: route intraperitoneal
Summary of the method: (§2)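 C57Bl/6J mice infected intraperitoneally with 2 × 10^6 GFP-expressing P. berghei ANKA-infected erythrocytes. Treatment started at parasitemia ca. 3.9% (day 4 postinfection): 30 mg/kg bw once daily ip for 5 days. Controls received equivalent drug vehicle. Parasitemia was followed daily by microscopy and flow cytometry; disease symptoms and survival were also recorded daily.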

[13] = tested on: Plasmodium berghei; experiment: Antiplasmodial activity against Plasmodium berghei ANKA infected in C57Bl/6J mouse assessed as parasitemia level at 30 mg/kg/day, ip qd for 5 days measured on day 8 post-infection by microscopic/flow cytometric analysis; type: functional, organism-based; summary of the method: as §2
[14] = tested on: Plasmodium berghei; experiment: Antiplasmodial activity against Plasmodium berghei ANKA infected in C57Bl/6J mouse assessed as survival at 30 mg/kg/day, ip qd for 5 days measured on day 18 post-infection; type: functional, organism-based; summary of the method: as §2
[15] = Half life of the compound in 18 equiv of FeSO4 in aqueous acetonitrile assessed as N'-(5-bromo-2-cyanopyrimidin-4-yl)-N'-isobutyl-4-oxocyclohexanecarbohydrazide level by LC-MS analysis; type: physicochemical; conditions: buffer
Summary of the method: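 Aqueous solution of compound treated with high concentration of iron(II) sulfate; mixture analysed by LCMS. Decomposition to the ketone product fitted to first-order decay kinetics to give the half-life.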

Compound	IC50 [1] [nM]	IC50 [2] [nM]	IC50 [3] [nM]	Ratio CC50/IC50 [4]	CC50 [5] [nM]	Ratio CC50/IC50 [6]	CC50 [7] [nM]	inhibition [8]	IC50 [9] [nM]	Activity [10]	Activity [11]	Activity [12] [%]	Activity [13]	Activity [14]	t1/2 [15] [h]
N#Cc1ncc(Br)c(N(CC2CCCC2)NC(=O)C2CCC3(CC2)OOC2(OO3)C3CC4CC(C3)CC2C4)n1 (stereo not given)	70.7	112	29.5	186	> 100000	>3390	5500	–	–	–	–	–	–	–	–
CC(C)CN(NC(=O)C1CCC2(CC1)OOC1(OO2)C2CC3CC(C2)CC1C3)c1cc(Cl)nc(C#N)n1 (stereo not given)	28.4	978	48.9	35	> 100000	>2045	1700	inactive	37.7	–	–	–	–	–	–
CC(C)CN(NC(=O)C1CCC2(CC1)OOC1(OO2)C2CC3CC(C2)CC1C3)c1nc(C#N)ncc1Br (stereo not given)	58.1	16.4	9.8	816	> 100000	>10000	8000	Active	–	–	–	–	–	–	–
CC(C)CN(NC(=O)C1CCC(=O)CC1)c1nc(C#N)ncc1Br	48.2	58.4	48.1	>2079	> 100000	>2079	> 100000	Active	–	Active	Active	–	–	–	–
O=C1C(O)=C([C@H]2CC[C@H](c3ccc(Cl)cc3)CC2)C(=O)c2ccccc21	–	–	–	–	–	–	–	–	–	Active	–	–	–	–	–
CC(C)CN(NC(=O)CC1CCC2(CC1)OOC1(OO2)C2CC3CC(C2)CC1C3)c1nc(C#N)ncc1Br (stereo not given)	18.9	95.1	22.8	101	85500	3750	2300	Active	–	–	–	–	–	–	–
N#Cc1ncc(Br)c(N(NC(=O)C2CCC3(CC2)OOC2(OO3)C3CC4CC(C3)CC2C4)C2CCCCC2)n1 (stereo not given)	78.5	25.3	22.4	63	> 100000	>4464	1400	Active	81.2	–	–	–	–	–	–
C[C@@H]1CC[C@H]2[C@@H](C)C(=O)O[C@@H]3O[C@@]4(C)CC[C@@H]1[C@]32OO4 [ARTEMISININ]	36.2	–	14.1	–	–	–	–	–	7.7	inactive	inactive	–	–	–	–
CC(C)CN(NC(=O)C1CCC2(CC1)OOC1(OO2)C2CC3CC(C2)CC1C3)c1ccnc(C#N)n1 (stereo not given)	13.1	909	47.3	19	> 100000	>2114	900	inactive	30.3	–	–	–	–	–	–
CC(C)CN(NC(=O)C1CCC2(CC1)OOC1(OO2)C2CC3CC(C2)CC1C3)c1nc(C#N)ncc1Cl (stereo not given)	80.9	3.4	33.8	133	> 100000	>2959	4500	Active	53.3	–	–	51	Active	Active	5.1
COc1cc(NC(C)CCCN)c2ncccc2c1 (stereo not given)	–	–	–	–	–	–	–	–	–	–	Active	–	–	–	–
